Screens from PubChem.
ARFGAP1 inhibitor: inhibitors of rat ARFGAP1 GAP activity, primary screen, biochemical, fluorescence polarization, GDP tracer. AID 651572, 2012. ADP-ribosylation factor GTPase-activating protein 1 (Rattus norvegicus), Q62848. hit rate 0.26% among 360,000. inhibition, % at 16.5 µM. Arfgap1-stimulated ARF1 GTP hydrolysis, GDP FP detection;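 active means inhibition above a per-plate limit, mean inhibition of low control wells plus 3 SD, cut at about 25% in these data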
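Assay system: purified rat His6-Arfgap1 residues 1-136 (GAP domain); Reagent: human Δ17 ARF1 bound to GTP; Dosing: 16.5 µM single point, 1.26% DMSO; Times: GTP hydrolysis reaction 2 h at 25 °C; Signal: FP, GDP Alexa 633 tracer displaced from anti-GDP antibody, 620/688 nm; Measure: % inhibition from polarization.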
PAFAH1B2 inh: PAFAH1B2 enzyme inhibitors, primary screen, biochemical, fluorescence polarization, human. hit rate 1.2% among 340,000. AID 492953, 2010. inhibition, % at 3.39 µM. Platelet-activating factor acetylhydrolase IB subunit alpha2 (Homo sapiens), P68402. recombinant PAFAH1B2, FP-rhodamine activity probe;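 active means inhibition above the mean of all tested compounds plus 3 SD, cut at about 24% in these data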
Target sequence (P68402 whole entry, looked up): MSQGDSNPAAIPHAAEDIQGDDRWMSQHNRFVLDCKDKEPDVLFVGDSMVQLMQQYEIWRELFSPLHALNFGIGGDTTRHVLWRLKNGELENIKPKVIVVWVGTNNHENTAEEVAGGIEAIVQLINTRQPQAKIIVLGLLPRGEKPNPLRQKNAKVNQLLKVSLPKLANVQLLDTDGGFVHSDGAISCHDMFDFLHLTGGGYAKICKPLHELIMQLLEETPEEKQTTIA
PAFAH2 FP inh: PAFAH2 enzyme inhibitors, primary screen, biochemical, fluorescence polarization, human. Platelet-activating factor acetylhydrolase 2, cytoplasmic (Homo sapiens), Q99487. hit rate 0.99% among 340,000. recombinant PAFAH2, FP-rhodamine activity probe. AID 492956, 2010. inhibition, % at 3.39 µM;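 active means inhibition above the mean over all tested compounds plus 3 SD, cut at about 30% in these data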;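 further: inhibitors block probe labeling of enzyme so polarization drops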
PAFAH1B3 FP inh: PAFAH1B3 enzyme inhibitors, primary screen, biochemical, fluorescence polarization, human; inhibition, % at 3.39 µM; recombinant PAFAH1B3, FP-rhodamine probe; AID 492972, 2010; Platelet-activating factor acetylhydrolase IB subunit alpha1 (Homo sapiens), Q15102; hit rate 0.28% among 340,000;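 active means inhibition above the screen-wide average of all tested compounds plus 3 SD, cut at about 25% in these data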
ASAP1 GAP inh: inhibitors of human ASAP1 ArfGAP activity, primary screen, biochemical, fluorescence polarization; ASAP1-stimulated ARF1 GTP hydrolysis, GDP FP detection; inhibition, % at 16.5 µM; Arf-GAP with SH3 domain, ANK repeat and PH domain-containing protein 1 (Homo sapiens), …; hit rate 0.19% among 360,000; in the data active means inhibition above about 25%
pPAFAH FP inh: pPAFAH enzyme inhibitors, primary screen, biochemical, fluorescence polarization, human | Platelet-activating factor acetylhydrolase (Homo sapiens), Q13093 | recombinant pPAFAH, FP-rhodamine probe fluorescence polarization | inhibition, % at 3.39 µM | hit rate 1.5% among 330,000 | AID 463082, 2010;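 active means inhibition above the mean inhibition across the screen plus 3 SD, cut at about 25% in these data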;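 further: inhibitors block binding of the rhodamine activity-based probe so polarization drops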
Target sequence (Q13093 whole entry, looked up): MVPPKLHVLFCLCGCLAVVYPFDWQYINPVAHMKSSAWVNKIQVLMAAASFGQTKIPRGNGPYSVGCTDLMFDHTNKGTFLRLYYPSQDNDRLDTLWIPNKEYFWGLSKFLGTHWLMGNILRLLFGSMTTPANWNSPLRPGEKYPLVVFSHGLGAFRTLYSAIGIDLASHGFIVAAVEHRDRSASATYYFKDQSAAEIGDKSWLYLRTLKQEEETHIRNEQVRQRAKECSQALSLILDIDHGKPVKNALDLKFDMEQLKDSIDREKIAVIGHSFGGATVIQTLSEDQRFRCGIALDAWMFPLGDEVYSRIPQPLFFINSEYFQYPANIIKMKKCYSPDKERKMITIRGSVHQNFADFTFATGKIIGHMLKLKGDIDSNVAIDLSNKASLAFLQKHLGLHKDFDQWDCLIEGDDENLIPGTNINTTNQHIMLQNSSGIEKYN
Numbers stand for hits; n = inactive; x = no result given; + = active, no number. An excerpt weighted towards active compounds, which were near 2.7% of everything screened.

SMILES | ARFGAP1 inhibitor | PAFAH1B2 inh | PAFAH2 FP inh | PAFAH1B3 FP inh | ASAP1 GAP inh | pPAFAH FP inh
CC(=O)NS(=O)(=O)c1ccc(NS(=O)(=O)c2ccc3ccccc3c2)cc1 | n | 28.6 | n | n | n | n
O=C1OC[C@H]2CCCN2C(=O)[C@@H](CC(=O)N(CCO)Cc2ccccc2)C/C=C\C[C@@H]1Cc1ccc(F)cc1 | n | 30.9 | n | n | n | n
COc1cccc(/C=C/C(=O)OCC(=O)NC2CCCCCC2)c1 | n | x | x | x | n | x
Cc1ccc(CCNC(=O)C2CC(c3cccc(F)c3)=NO2)cc1 (stereo not drawn) | n | 28 | n | n | n | n
O=C(CCN1CCN(S(=O)(=O)c2ccc(Br)cc2)CC1)Nc1ccccc1F | n | 25 | n | n | n | n
COc1ccc(NC(=O)CN(C)C(=O)Cc2c(C)nc3ccccc3c2C)cc1 | n | n | n | n | n | 27.4
Oc1ccccc1Cn1c(-c2ccccc2O)nc2ccccc21 | n | n | n | n | n | n
CC1=NN(c2nc(-c3ccc(F)cc3)cs2)C(=O)C1 | x | n | n | n | x | 30
COc1ccc(N=C2NC(=O)/C(=C/c3ccco3)S2)cc1 | n | n | n | n | n | n
N/C(=N\OC(=O)CCC1CCCC1)c1ccc([N+](=O)[O-])cc1 | n | 29.0 | n | n | n | n
Clc1ccc(-c2csc(NCC3CCCO3)n2)cc1 (stereo not drawn) | n | x | x | x | n | x
O=C(c1ccc(F)cc1)C1CCN(CCCn2c(=O)[nH]c3ccccc32)CC1 | n | x | x | x | n | x
COc1cc(C2Nc3c(F)cccc3C3C=CCC32)cc(Br)c1OC (stereo not drawn) | n | n | n | n | n | n
Oc1ccc2ccccc2c1N=Nc1ccc(F)cc1 | n | n | n | n | n | n
Cc1cccc(N(C)C(=O)COc2cc(=O)n(C)c3ccccc23)c1 | n | n | n | n | n | 34
COc1ccc(CCN(C)C(=O)c2ccc(S(=O)(=O)Nc3ccccc3C)cc2)cc1OC | n | x | x | x | n | 25
CCCCN1CC(COCc2ccccc2)Oc2cccc(NCc3cc(OC)c(OC)c(OC)c3)c2S1(=O)=O (stereo not drawn) | n | x | x | x | n | x
COC(=O)CCCC1=CC2=CC(=O)C(C)(OC(=O)CCc3ccccc3)C(=O)C2=CO1 (stereo not drawn) | x | n | n | n | x | n
Cc1ccc(-c2nc3ccsc3c(=O)o2)cc1 | n | n | 65.8 | n | n | n
Oc1ccc(N2CCN(C(=S)NCCc3ccccc3)CC2)cc1 | n | n | n | n | n | 29.3
CCCC(=O)Nc1nc(C)c(-c2csc(Nc3ccccc3OC)n2)s1 | n | n | n | n | n | n
CCc1nc2c(OCC(=O)C(C)(C)C)cccn2c1N(C)C(=O)CC(C)C | n | x | x | x | n | x
CSCCC(NS(=O)(=O)c1ccc(Cl)cc1)C(=O)OCc1c(Cl)cccc1Cl (stereo not drawn) | n | 27 | n | n | n | n
Cc1ccc(CNC(=O)N[C@@H](Cc2ccccc2)C(=O)O)cc1 | n | 26.3 | n | n | n | n
Cc1ccc(C)c(NS(=O)(=O)c2ccc(OCC(=O)N3CCCC3)cc2)c1 | n | n | n | n | n | 25.4
SMILES | ARFGAP1 inhibitor | PAFAH1B2 inh | PAFAH2 FP inh | PAFAH1B3 FP inh | ASAP1 GAP inh | pPAFAH FP inh
COc1ccccc1Nc1ccc(NS(=O)(=O)c2ccc(C(C)=O)cc2)cc1 | n | n | n | n | n | 33.7
CCNC(=S)NNC(=O)c1cc(-c2ccc(OCC)cc2)nc2ccccc12 | n | n | n | n | n | 26.8
CCOC(=O)C(C)N1C(=O)S/C(=C\c2ccc(-c3ccccc3C(=O)O)o2)C1=O (stereo not drawn) | n | n | n | n | n | 28.4
CC(C)(C)c1ccc(S(=O)(=O)NCC2CCN(C(=O)C(=O)c3cccs3)CC2)cc1 | n | x | x | x | n | x
CC(C)(C)c1ccc2c(c1)OC(C(=O)N/N=C/c1ccc([N+](=O)[O-])o1)CO2 (stereo not drawn) | n | x | x | x | n | 28
CCCC(=O)Nc1sc(C)c(C)c1C#N | n | n | n | n | n | n
O=C(CSc1ccc2ccccc2c1)NCc1cccs1 | n | 26 | n | n | n | n
O=C(Cc1c[nH]c2ccccc12)Nc1ccc(Nc2cccnc2)cc1 | n | x | x | x | n | x
CC1(OC(=O)c2ccco2)C(=O)C=C2C=C(c3ccsc3)OC=C2C1=O (stereo not drawn) | x | x | x | x | x | 49.7
O=C(C(=O)N1CCN(S(=O)(=O)c2cccc3ccccc23)CC1)c1cccc(C(F)(F)F)c1 | n | x | x | x | n | x
O=C(N/N=C/c1ccc([N+](=O)[O-])o1)c1cn(-c2ccccc2)nc1-c1ccccc1 | n | n | n | n | n | 27
CCCN1CCCCC(NC(C)=O)C1=O (stereo not drawn) | n | x | x | x | n | x
COc1cc(C=NN=c2sc3ccccc3n2C)ccc1OCCO | n | x | x | x | n | x
CC1CCN(S(=O)(=O)c2ccc(N/N=C(/C#N)C(N)=O)cc2)CC1 | n | 40 | n | n | n | n
O=C(O)c1cc(NC(=O)c2ccc(Br)cc2)cc(NC(=O)c2ccc(Br)cc2)c1 | n | 29.6 | n | n | n | n
COc1cc(C[C@@H](CO)[C@H](CO)Cc2ccc(O)c(OC)c2)ccc1O | x | x | x | x | x | n
Oc1ccc(-c2nc3ccc4ccccc4c3c3c2CCC3)cc1O | n | n | n | n | n | 32.9
COCc1cc(N2CCN(C(=O)OC(C)(C)C)C[C@H]2C)ccc1Br | n | x | x | x | n | x
O=C(COC(=O)c1nc(Cl)ccc1Cl)NCc1ccc(Cl)cc1Cl | n | n | n | n | n | x
CCCCNC(=O)C[C@H]1C[C@@]2(C(=O)OC)C(=C[C@H](C(C)(C)C)O[C@@H]2C)N(Cc2ccc3c(c2)OCO3)C1=O | n | x | x | x | n | x
COC(=O)C1=C(C)N(Cc2ccc(Br)cc2)C(=S)NC1c1cccc(F)c1 (stereo not drawn) | n | x | x | x | n | x
O=C1C(NS(=O)(=O)c2ccc(Br)cc2)=C(N2CCCCC2)C(=O)c2ccccc21 | n | n | n | n | n | n
